Reference: ChEMBL document CHEMBL1152839, “2-[2-Substituted-3-(3,4-dichlorobenzylamino)propylamino]-1H-quinolin-4-ones as Staphylococcus aureus methionyl-tRNA synthetase inhibitors” (Eur J Med Chem, 2009)
In brackets after ≈: the same amount, converted by molar mass.

Legend:
[1] = Inhibition of Staphylococcus aureus methionyl-tRNA synthetase assessed as decrease in [35S]methionyl-tRNA generation
Staphylococcus aureus [2] = assay: Antibacterial activity against Staphylococcus aureus ATCC 25923 after 16 hrs at 36 degC by microdilution method; assay type: functional; details: ATCC 25923, 16 h
How it was run: (§1)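 Broth microdilution in Mueller-Hinton broth, following NCCLS/CLSI. Stock solutions were serially diluted 2-fold to the final test concentrations. The MIC was the lowest concentration that prevented visible growth after incubation at 36 °C. Mupirocin and amoxicillin were reference antibiotics run by the same method.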

Staphylococcus aureus [3] = assay: Antibacterial activity against Staphylococcus aureus ATCC 6538P after 16 hrs at 36 degC by microdilution method; assay type: functional; how it was run: as §1
Staphylococcus aureus [4] = assay: Antibacterial activity against Staphylococcus aureus ATCC 10537 after 16 hrs at 36 degC by microdilution method; assay type: functional; details: ATCC 10537, 16 h; how it was run: as §1
Staphylococcus aureus [5] = assay: Antibacterial activity against Staphylococcus aureus GIORGIO after 16 hrs at 36 degC by microdilution method; assay type: functional; how it was run: as §1
Staphylococcus aureus [6] = assay: Antibacterial activity against Staphylococcus aureus Smith after 16 hrs at 36 degC by microdilution method; assay type: functional; how it was run: as §1
Staphylococcus aureus [7] = assay: Antibacterial activity against Staphylococcus aureus SP-N2 after 16 hrs at 36 degC by microdilution method; assay type: functional
How it was run: (§2)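 Broth microdilution per CLSI in Mueller-Hinton broth for staphylococci. Stock solutions were diluted in a 2-fold serial series to final test concentrations. The MIC was read as the lowest concentration that prevented visible bacterial growth after incubation at 36 °C. Mupirocin and amoxicillin were run by the same method as references.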

[8] = system: Staphylococcus epidermidis; assay: Antibacterial activity against Staphylococcus epidermidis ATCC 12228 after 16 hrs at 36 degC by microdilution method; assay type: functional; details: ATCC 12228, 16 h; how it was run: as §1
Enterococcus faecium = assay: Antibacterial activity against Enterococcus faecium ATCC 10541 after 16 hrs at 36 degC by microdilution method; assay type: functional; details: ATCC 10541, 16 h
How it was run: (§3)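 Broth microdilution in Brain Heart Infusion broth, following NCCLS/CLSI. Test compounds were serially diluted 2-fold from stock. The MIC was the lowest concentration with no visible bacterial growth after incubation at 36 °C. Mupirocin and amoxicillin were tested the same way as references.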

Enterococcus faecalis [9] = assay: Antibacterial activity against Enterococcus faecalis ATCC 19433 after 16 hrs at 36 degC by microdilution method; assay type: functional; details: ATCC 19433, 16 h; how it was run: as §3
Enterococcus faecalis [10] = assay: Antibacterial activity against Enterococcus faecalis ATCC 29212 after 16 hrs at 36 degC by microdilution method; assay type: functional; details: ATCC 29212, 16 h; how it was run: as §3
Staphylococcus aureus [11] = assay: Antibacterial activity against methicillin-resistant Staphylococcus aureus KS2007-6 after 16 hrs at 36 degC by microdilution method; assay type: functional; how it was run: as §2

| SMILES | IC50 [1] | MIC (Staphylococcus aureus [2]) | MIC (Staphylococcus aureus [3]) | MIC (Staphylococcus aureus [4]) | MIC (Staphylococcus aureus [5]) | MIC (Staphylococcus aureus [6]) | MIC (Staphylococcus aureus [7]) | MIC [8] | MIC (Enterococcus faecium) | MIC (Enterococcus faecalis [9]) | MIC (Enterococcus faecalis [10]) | MIC (Staphylococcus aureus [11]) |
| --- | --- | --- | --- | --- | --- | --- | --- | --- | --- | --- | --- | --- |
| CN(C)C(CNc1cc(=O)c2ccccc2[nH]1)CN(Cc1ccc(Cl)c(Cl)c1)Cc1ccc(Cl)c(Cl)c1 (stereo not given) | 131 nM | > 64 µg/mL | > 64 µg/mL | > 64 µg/mL | > 64 µg/mL | > 64 µg/mL | > 64 µg/mL | > 64 µg/mL | > 64 µg/mL | > 64 µg/mL | > 64 µg/mL |  |
| COCC(CNCc1ccc(Cl)c(Cl)c1)CNc1cc(=O)c2ccccc2[nH]1 (stereo not given) | 15 nM | 16 µg/mL (≈ 38.1 µM) | 4 µg/mL (≈ 9.52 µM) | 8 µg/mL (≈ 19 µM) | 16 µg/mL (≈ 38.1 µM) | 8 µg/mL (≈ 19 µM) | 8 µg/mL (≈ 19 µM) | 4 µg/mL (≈ 9.52 µM) | 0.125 µg/mL (≈ 0.297 µM) | 0.5 µg/mL (≈ 1.19 µM) | 0.5 µg/mL (≈ 1.19 µM) | 4 µg/mL (≈ 9.52 µM) |
| C=CCOC(CNCc1ccc(Cl)c(Cl)c1)CNc1cc(=O)c2ccccc2[nH]1 (stereo not given) | 29.4 nM | 8 µg/mL (≈ 18.5 µM) | 8 µg/mL (≈ 18.5 µM) | 16 µg/mL (≈ 37 µM) | 16 µg/mL (≈ 37 µM) | 8 µg/mL (≈ 18.5 µM) | 8 µg/mL (≈ 18.5 µM) | 4 µg/mL (≈ 9.25 µM) | 1 µg/mL (≈ 2.31 µM) | 2 µg/mL (≈ 4.63 µM) | 2 µg/mL (≈ 4.63 µM) | 4 µg/mL (≈ 9.25 µM) |
| CN(C)C(CNCc1ccc(Cl)c(Cl)c1)CNc1cc(=O)c2ccccc2[nH]1 (stereo not given) | 39.6 nM | > 64 µg/mL | > 64 µg/mL | 64 µg/mL (≈ 153 µM) | > 64 µg/mL | 64 µg/mL (≈ 153 µM) | 64 µg/mL (≈ 153 µM) | 32 µg/mL (≈ 76.3 µM) | 8 µg/mL (≈ 19.1 µM) | 16 µg/mL (≈ 38.2 µM) | 16 µg/mL (≈ 38.2 µM) | 64 µg/mL (≈ 153 µM) |
| CC1(C)S[C@@H]2[C@H](NC(=O)[C@H](N)c3ccc(O)cc3)C(=O)N2[C@H]1C(=O)O [AMOXICILLIN] |  | 0.25 µg/mL (≈ 0.684 µM) | 0.125 µg/mL (≈ 0.342 µM) | 0.125 µg/mL (≈ 0.342 µM) | 0.125 µg/mL (≈ 0.342 µM) | 0.125 µg/mL (≈ 0.342 µM) | 0.25 µg/mL (≈ 0.684 µM) | 0.125 µg/mL (≈ 0.342 µM) | 8 µg/mL (≈ 21.9 µM) | 64 µg/mL (≈ 175 µM) | 64 µg/mL (≈ 175 µM) | 0.25 µg/mL (≈ 0.684 µM) |
| C/C(=C\C(=O)OCCCCCCCCC(=O)O)C[C@@H]1OC[C@H](C[C@@H]2O[C@H]2[C@@H](C)[C@H](C)O)[C@@H](O)[C@H]1O [MUPIROCIN] |  | 0.25 µg/mL (≈ 0.499 µM) | 0.5 µg/mL (≈ 0.999 µM) | 0.25 µg/mL (≈ 0.499 µM) | 0.25 µg/mL (≈ 0.499 µM) | 0.25 µg/mL (≈ 0.499 µM) | > 64 µg/mL | 2 µg/mL (≈ 3.99 µM) | 1 µg/mL (≈ 2 µM) | 1 µg/mL (≈ 2 µM) | 2 µg/mL (≈ 3.99 µM) |  |
| O=C(OC(CNCc1ccc(Cl)c(Cl)c1)CNc1cc(=O)c2ccccc2[nH]1)c1ccccc1 (stereo not given) | 69.4 nM | 64 µg/mL (≈ 129 µM) | 32 µg/mL (≈ 64.5 µM) | 64 µg/mL (≈ 129 µM) | 32 µg/mL (≈ 64.5 µM) | 32 µg/mL (≈ 64.5 µM) | 32 µg/mL (≈ 64.5 µM) | 16 µg/mL (≈ 32.2 µM) | 8 µg/mL (≈ 16.1 µM) | 16 µg/mL (≈ 32.2 µM) | 16 µg/mL (≈ 32.2 µM) | 32 µg/mL (≈ 64.5 µM) |
